These results are taken from PubChem BioAssay.

A short description of assay [1]: thallium flux activation in parental CHO cells, counter-screen for KCNQ1 potentiator project (AID 493006;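 active = duplicate-averaged activation above buffer control mean plus 5 SD of those controls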;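 for activation: fluorescence ratio of max minus min over baseline after K+ and Tl+ depolarization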). The note with it: parental CHO-K1 cells, FluxOR thallium flux, at 10 µM; active compounds read high. A digest of the protocol: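 Material: parental CHO-K1 cells, FluxOR dye-loaded; Also added: Potassium/thallium depolarization pulse; Schedule: overnight 37 °C plating, 90 min dye, 20 min dark compound; Signal: kinetic FluxOR fluorescence, 10 s baseline, 110 s after stimulus.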
A general note: Counterscreens check selectivity or assay interference.

The target in assay [2] is Potassium voltage-gated channel subfamily KQT member 1 (Homo sapiens) (UniProt P51787). Description: KCNQ1 potassium channel potentiators, confirmation, FluxOR thallium flux, CHO cells, duplicates (AID 493007;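 active = potentiation averaged over duplicate wells exceeding buffer-only control mean by more than 3 SD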;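 for outcome: cells depolarized by a potassium plus thallium sulfate stimulus after compound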). The note with it: KCNQ1 cell line, FluxOR thallium flux fluorescence, at 10 µM; active compounds read high, % of reference activator effect, buffer zero. A digest of the protocol:
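System: KCNQ1-expressing CHO cell line; technique: kinetic thallium influx fluorescence with FluxOR dye, 10 s baseline, 110 s post-stimulus; timing: dye 90 min then compound 20 min, both at room temperature; controls: buffer-only wells as 0% and R-L3 activator as 100%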

Assay [3] deals with Potassium voltage-gated channel subfamily KQT member 2 (Rattus norvegicus) (UniProt O88943). Description: rat KCNQ2 channel potentiation, selectivity assay for KCNQ1 potentiator project, KCNQ2-CHO-K1 cells (AID 493009).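 Note: assay conditions were tuned for KCNQ1 rather than KCNQ2 modulators; signal is max minus min fluorescence divided by baseline after thallium stimulus.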 The following applies: FluxOR thallium flux fluorescence, at 10 µM; active compounds read high, scaled: buffer 0, activator control 100.
Chain of Potassium voltage-gated channel subfamily KQT member 2 (Rattus norvegicus) (O88943 whole entry, looked up): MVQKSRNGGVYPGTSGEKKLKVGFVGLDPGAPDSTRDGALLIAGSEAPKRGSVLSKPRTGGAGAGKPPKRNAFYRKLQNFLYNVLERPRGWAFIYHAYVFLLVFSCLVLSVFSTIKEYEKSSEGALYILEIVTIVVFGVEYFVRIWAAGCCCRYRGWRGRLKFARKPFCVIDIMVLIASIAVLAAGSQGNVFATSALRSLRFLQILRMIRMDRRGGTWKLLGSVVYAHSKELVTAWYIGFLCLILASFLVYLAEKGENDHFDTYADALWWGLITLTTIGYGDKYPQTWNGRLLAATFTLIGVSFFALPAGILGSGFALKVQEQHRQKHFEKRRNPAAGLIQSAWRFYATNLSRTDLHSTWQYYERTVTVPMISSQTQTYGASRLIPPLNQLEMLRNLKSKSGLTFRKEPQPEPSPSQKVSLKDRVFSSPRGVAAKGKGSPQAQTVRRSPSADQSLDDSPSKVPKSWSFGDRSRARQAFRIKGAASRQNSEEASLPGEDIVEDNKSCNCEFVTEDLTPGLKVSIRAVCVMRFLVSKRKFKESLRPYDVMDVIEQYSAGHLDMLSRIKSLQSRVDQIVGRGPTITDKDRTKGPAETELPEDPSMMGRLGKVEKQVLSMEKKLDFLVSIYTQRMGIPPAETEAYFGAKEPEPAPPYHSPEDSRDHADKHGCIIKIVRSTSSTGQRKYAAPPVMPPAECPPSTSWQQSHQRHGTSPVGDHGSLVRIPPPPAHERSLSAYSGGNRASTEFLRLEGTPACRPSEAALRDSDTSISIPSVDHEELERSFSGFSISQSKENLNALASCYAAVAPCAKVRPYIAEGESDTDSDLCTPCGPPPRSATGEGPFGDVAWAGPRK
For assay [4], the target named is Potassium voltage-gated channel subfamily KQT member 1 (Homo sapiens) (UniProt P51787). Description: KCNQ1 channel current potentiators, confirmation, orthogonal assay for KCNQ1 potentiator project, IonWorks patch clamp, KCNQ1-CHO cells (AID 493184;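 active = current rise at least 3 SD above the untreated control mean in each of two repeat wells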;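 for current potentiation: percent change of the same well's current before compound addition so 0% = no change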). The following applies: automated patch clamp current, at 10 µM; active compounds read high. The method in brief:
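Test system: KCNQ1-expressing CHO cells. Medium: pH 7.4 external bath. Probe or stimulus: voltage step from -90 mV holding to +40 mV, 2,000 ms. Compound: 10 µM final, single point. Detection: automated perforated-patch electrophysiology. Read-out: percent current increase versus pre-compound level. Repeats: two replicates.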
(In general: Patch clamp records ionic current or voltage across a cell membrane.)

Activity calls are given as the source filed them.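 Rule for the calls, unless noted: active = mean duplicate potentiation above the buffer control mean plus 5 SD of buffer wells; inactive = the rest.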

Chain of Potassium voltage-gated channel subfamily KQT member 1 (Homo sapiens) (P51787 whole entry, looked up): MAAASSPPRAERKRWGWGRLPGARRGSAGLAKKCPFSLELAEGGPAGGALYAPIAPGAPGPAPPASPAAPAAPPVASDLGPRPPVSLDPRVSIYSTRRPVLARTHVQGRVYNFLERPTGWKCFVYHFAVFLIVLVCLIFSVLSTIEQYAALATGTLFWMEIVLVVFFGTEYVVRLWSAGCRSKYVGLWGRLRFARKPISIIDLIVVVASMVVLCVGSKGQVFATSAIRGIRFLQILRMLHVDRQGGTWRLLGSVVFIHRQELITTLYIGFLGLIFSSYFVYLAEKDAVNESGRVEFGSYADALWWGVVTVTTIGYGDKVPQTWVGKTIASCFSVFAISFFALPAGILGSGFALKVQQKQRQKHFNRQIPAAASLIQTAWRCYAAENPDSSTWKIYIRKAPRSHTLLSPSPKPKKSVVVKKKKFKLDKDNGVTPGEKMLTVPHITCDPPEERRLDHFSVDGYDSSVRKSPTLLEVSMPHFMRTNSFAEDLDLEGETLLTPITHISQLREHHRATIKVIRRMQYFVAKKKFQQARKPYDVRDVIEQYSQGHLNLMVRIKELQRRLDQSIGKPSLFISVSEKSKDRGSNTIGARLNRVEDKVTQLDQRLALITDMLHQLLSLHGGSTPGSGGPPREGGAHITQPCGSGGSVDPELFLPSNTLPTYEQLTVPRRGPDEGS

Take `O=C(CSc1nc(=O)n2ccccc2n1)NCc1ccccc1`: the result in assay [1], in assay [2], in assay [3] and in assay [4] was inactive.

In the case of `Cc1onc(-c2ccccc2)c1C(=O)N1CCN(S(=O)(=O)c2ccc(OC(F)(F)F)cc2)CC1`, the result in assay [1], in assay [2], in assay [3] and in assay [4] was inactive.

Take `O=C(COc1ncnc2ccc(Br)cc12)Nc1ccc(N2CCOCC2)cc1`: the outcome in assay [1], in assay [2], in assay [3] and in assay [4] was inactive.

Regarding `O=c1c2c3c(sc2[nH]c(=S)n1Cc1ccco1)CCC3`, the activation in assay [1] is 264% (active). Besides, the figures for the potentiation in assay [2] and in assay [3] were 108% (active) and 289% (active), respectively. Also, the outcome in assay [4] was inactive.

On to `COc1ccc(N2CCN(C(=S)NC(=O)c3cccs3)CC2)c([N+](=O)[O-])c1`, for which the activation in assay [1] was 139% (active). The potentiation in assay [2] was 74.5% (active); in assay [3] it was 232% (active). Also, the result in assay [4] was inactive.

Turning to `O=C(N/N=C/c1c[nH]c2ccccc12)C1COc2ccccc2O1` (centres undefined), the outcome in assay [1], in assay [2], in assay [3] and in assay [4] was inactive.

As to `CCOC(=O)c1[nH]c(C=O)c(C(=O)OCC)c1C`, the outcome in assay [1], in assay [2], in assay [3] and in assay [4] was inactive.

As for `CCOC(=O)c1sc(NC(=O)c2ccc(OC(C)=O)cc2)nc1C`, the outcome in assay [1], in assay [2], in assay [3] and in assay [4] was inactive.

For the compound `CC(C)(C)NC(=O)C(=O)NNC(=O)c1ccc(C(C)(C)C)cc1`, the activation in assay [1] is 341% (active). Further, the potentiation in assay [2] was 112% (active); in assay [3], 352% (active). Besides, in assay [4], the outcome was inactive.

In the case of `CC(C(=O)O)n1c2ccccc2c2cn[nH]c(=O)c21` (centres undefined), the outcome in assay [1], in assay [2], in assay [3] and in assay [4] was inactive.

For the compound `COc1cccc(/C=N/NC(=O)C(C)n2nc(C)c([N+](=O)[O-])c2C)c1O` (centres undefined), the result in assay [1], in assay [2], in assay [3] and in assay [4] was inactive.

Consider `CCCCCCCCCCCCC/C=C/[C@@H](O)[C@@H](N)CO`, for which the activation in assay [1] is 406% (active). The potentiation in assay [2] is 218% (active); in assay [3], 414% (active). Further, the result in assay [4] was inactive.

For the compound `COc1ccc(OC)c(NC(=O)C(=O)NNC(=O)COc2ccc(Br)cc2C)c1`, in assay [1], the activation was 520% (active). Besides, the values for the potentiation in assay [2] and in assay [3] were 346% (active) and 614% (active), respectively. The result in assay [4] was inactive.

`CCn1c(SCC(=O)NC(=O)NCc2ccco2)nc2sc(C)c(C)c2c1=O`: the activation in assay [1] is 184% (active). Also, the potentiation in assay [2] is 40.5% (active); in assay [3] it was 173% (active). Moreover, the outcome in assay [4] was inactive.

With `O=[N+]([O-])c1cccc(-c2ccc3nnc(SCc4ccccn4)n3n2)c1`, the outcome in assay [1], in assay [2], in assay [3] and in assay [4] was inactive.

For the compound `S=c1nc(Cc2ccccc2)[nH]c2ccccc12`, in assay [1], the activation was 280% (active). In addition, the potentiation was 110% (active) in assay [2] and 415% (active) in assay [3]. For the same compound, in assay [4], the result was inactive.

With `c1ccc2c(c1)CSc1sccc1C2=C1CCNCC1`, the result in assay [1], in assay [2], in assay [3] and in assay [4] was inactive.

Regarding `O=C(NCc1ccc(F)cc1)C1CCC(CNS(=O)(=O)c2ccccc2)CC1` (centres undefined), the result in assay [1], in assay [2], in assay [3] and in assay [4] was inactive.

On to `CCc1ccc(/C=C/C(=O)C2C(=O)c3ccccc3C2=O)cc1`, for which the activation in assay [1] is 284% (active). Besides, the potentiation in assay [2] was 118% (active); in assay [3] it was 297% (active). Besides, in assay [4], the outcome was inactive.

For the compound `Cc1cccc(-c2nnc(NC(=O)c3ccc(Cl)cc3)o2)c1`, the outcome in assay [1] and in assay [4] was inactive. Besides, the values for the potentiation in assay [2] and in assay [3] were 30% (active) and 155% (active), respectively.

In the case of `O=Cc1cc2ccccc2nc1SCCCF`, the outcome in assay [1], in assay [2], in assay [3] and in assay [4] was inactive.

Regarding `Cc1cc(Br)ccc1OCC(=O)NNC(=O)C(=O)Nc1ccccc1`, in assay [1], the activation was 406% (active). For the same compound, the potentiation is 224% (active) in assay [2] and 478% (active) in assay [3]. For the same compound, the result in assay [4] was inactive.

For `O=C(O)C(c1ccccc1)N1C(=O)/C(=C\c2ccc(-c3ccc(Br)cc3)o2)SC1=S` (centres undefined), the result in assay [1] and in assay [3] was inactive. Besides, in assay [2], the potentiation was 17.5% (active). Besides, in assay [4], the current potentiation is 15% (active).

On to `CC(=O)Nc1ccc(/C=N/N2C(=O)NC(C)(c3ccc(OC(F)F)cc3)C2=O)cc1` (centres undefined), for which the activation in assay [1] is 219% (active). Further, the potentiation in assay [2] is 100% (active); in assay [3], 234% (active). Further, the outcome in assay [4] was inactive.

For the compound `Oc1c(N=NC(=S)Nc2ccccc2F)c2ccccc2n1Cc1ccc(F)cc1`, the outcome in assay [1], in assay [3] and in assay [4] was inactive. Moreover, the potentiation in assay [2] was 19.5% (active).

On to `Cc1ccc(S(=O)(=O)n2cccc2CO)cc1`, for which the outcome in assay [1], in assay [2], in assay [3] and in assay [4] was inactive.

As for `CCCCn1c(SCC(N)=O)nc2ccc(N3CCOCC3)cc2c1=O`, the outcome in assay [1], in assay [2], in assay [3] and in assay [4] was inactive.

As for `COc1ccc(/C=C2\SC(=S)N(NS(=O)(=O)c3ccc(C)cc3)C2=O)c(OC)c1`, the activation in assay [1] was 138% (active). Besides, the potentiation in assay [2] was 77.5% (active); in assay [3], 261% (active). The current potentiation in assay [4] was 20.6% (active).

For `COc1ccc(CCN=C(N)NS(=O)(=O)c2ccc(F)cc2)cc1OC`, the outcome in assay [1], in assay [2], in assay [3] and in assay [4] was inactive.

For the compound `O=c1ccc(-c2ccc(S(=O)(=O)Nc3ccccc3)o2)n[nH]1`, the result in assay [1], in assay [2], in assay [3] and in assay [4] was inactive.

`COCCN(C(=O)COC(=O)/C=C/c1cccs1)c1c(N)n(Cc2ccccc2)c(=O)[nH]c1=O`: the result in assay [1], in assay [2], in assay [3] and in assay [4] was inactive.
